Values after ≈ are worked out from the molar mass of the structure shown.
Legend:
[1] = target: T1, Dihydrofolate reductase (Bos taurus, UniProt P00376); experiment: Concentration required for inhibition of beef liver dihydrofolate reductase
T1 sequence (P00376 whole entry): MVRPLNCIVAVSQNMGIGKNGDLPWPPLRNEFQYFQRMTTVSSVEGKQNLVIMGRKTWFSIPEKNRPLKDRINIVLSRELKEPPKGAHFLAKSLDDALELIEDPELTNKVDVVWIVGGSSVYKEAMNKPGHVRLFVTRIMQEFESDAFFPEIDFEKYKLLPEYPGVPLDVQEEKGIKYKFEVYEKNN

[2] = system: M21; experiment: Colony count at 15 ug/mL of amide-linked conjugate of MTX and Dal K-20 in melanoma M21 cells; settings: Homo sapiens
[3] = system: CAKI-1; experiment: Inhibition of colony formation of Caki-1 cells by amide-linked conjugate of MTX and Dal K-20; format: functional, cell-based; settings: Homo sapiens
How it was run: (§1)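 Single-cell suspensions (>99% trypan blue-excluding) of M21 melanoma or Caki-1 renal carcinoma cells, 1 × 10⁶ cells/mL in McCoy's medium with 15% dialyzed FCS, exposed 6 h at 37 °C to agent, washed three times, plated in 0.3% agar over 0.5% agar base (10⁴ cells/plate). Incubated at 37 °C, 5% CO₂. Colonies >30 cells counted visually at 14 days, three plates per concentration.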

[4] = system: M21; experiment: Colony count at 20 ug/mL of hydrazone-linked conjugate of MTX and Dal K-20 in melanoma M21 cells; settings: Homo sapiens
[5] = system: M21; experiment: Colony count at 10 ug/mL of hydrazone-linked conjugate (regiospecific coupling) of MTX and Dal K-20 in melanoma M21 cells; settings: Homo sapiens
[6] = system: M21; experiment: Colony count at 20 ug/mL of amide-linked conjugate of MTX and Dal K-20 in melanoma M21 cells; settings: Homo sapiens
[7] = system: M21; experiment: Colony count at 10 ug/mL of amide-linked conjugate (regiospecific coupling) of MTX and Dal K-20 in melanoma M21 cells; settings: Homo sapiens
[8] = system: M21; experiment: Colony count at 15 ug/mL of amide-linked conjugate (regiospecific coupling) of MTX and Dal K-20 in melanoma M21 cells; settings: Homo sapiens
[9] = system: M21; experiment: Colony count at 20 ug/mL of amide-linked conjugate (regiospecific coupling) of MTX and Dal K-20 in melanoma M21 cells; settings: Homo sapiens
[10] = system: M21; experiment: Colony count at 20 ug/mL of hydrazone-linked conjugate (regiospecific coupling) of MTX and Dal K-20 in melanoma M21 cells; settings: Homo sapiens
[11] = system: CAKI-1; experiment: Inhibition of colony formation of Caki-1 cells by hydrazone-linked conjugate (regiospecific coupling) of MTX and Dal K-20; format: functional, cell-based; settings: Homo sapiens; how it was run: as §1
[12] = system: M21; experiment: Colony count at 15 ug/mL of hydrazone-linked conjugate of MTX and Dal K-20 in melanoma M21 cells; settings: Homo sapiens
[13] = system: CAKI-1; experiment: Inhibition of colony formation of Caki-1 cells by hydrazone-linked conjugate of MTX and Dal K-20; format: functional, cell-based; settings: Homo sapiens; how it was run: as §1
[14] = system: M21; experiment: Colony count at 15 ug/mL of hydrazone-linked conjugate (regiospecific coupling) of MTX and Dal K-20 in melanoma M21 cells; settings: Homo sapiens
[15] = system: CAKI-1; experiment: Inhibition of colony formation of Caki-1 cells by MTX; format: functional, cell-based; settings: Homo sapiens; how it was run: as §1
[16] = system: CAKI-1; experiment: Inhibition of colony formation of Caki-1 cells by amide-linked conjugate (regiospecific coupling) of MTX and Dal K-20; format: functional, cell-based; settings: Homo sapiens; how it was run: as §1
[17] = system: M21; experiment: Colony count at 10 ug/mL of hydrazone-linked conjugate of MTX and Dal K-20 in melanoma M21 cells; settings: Homo sapiens
[18] = system: M21; experiment: Colony count at 10 ug/mL of amide-linked conjugate of MTX and Dal K-20 in melanoma M21 cells; settings: Homo sapiens

CN(Cc1cnc2nc(N)nc(N)c2n1)c1ccc(C(=O)NC(CCC(=O)NN)C(=O)O)cc1 (stereo unspecified)
IC50 [1]: 30.7 µM

CN(Cc1cnc2nc(N)nc(N)c2n1)c1ccc(C(=O)NC(CCC(=O)NN)C(=O)NN)cc1 (stereo unspecified)
IC50 [1]: 37.9 µM

CN(Cc1cnc2nc(N)nc(N)c2n1)c1ccc(C(=O)NC(CCC(=O)NN)C(=O)OC(C)(C)C)cc1 (stereo unspecified)
IC50 [1]: 41.2 µM

CN(Cc1cnc2nc(N)nc(N)c2n1)c1ccc(C(=O)N[C@@H](CCC(=O)O)C(=O)O)cc1 [METHOTREXATE]
colony count [2]: 117 colonies/plate
IC50 [3]: 4.5 µg/mL (≈ 9.9 µM)
colony count [4]: 108 colonies/plate
colony count [5]: 120 colonies/plate
colony count [6]: 119 colonies/plate
colony count [7]: 115 colonies/plate
colony count [8]: 118 colonies/plate
colony count [9]: 112 colonies/plate
colony count [10]: 115 colonies/plate
IC50 [11]: 3 µg/mL (≈ 6.6 µM)
colony count [12]: 109 colonies/plate
IC50 [13]: 3.4 µg/mL (≈ 7.48 µM)
colony count [14]: 121 colonies/plate
IC50 [15]: 25 µg/mL (≈ 55 µM)
IC50 [16]: 3.3 µg/mL (≈ 7.26 µM)
colony count [17]: 112 colonies/plate
colony count [18]: 109 colonies/plate

COC(=O)CCC(NC(=O)c1ccc(N(C)Cc2cnc3nc(N)nc(N)c3n2)cc1)C(=O)O (stereo unspecified)
IC50 [1]: 25.4 µM
